Reference: ChEMBL document CHEMBL2417369, “Synthesis and evaluation of heteroaryl substituted diazaspirocycles as scaffolds to probe the ATP-binding site of protein kinases” (Bioorg Med Chem, 2013)

Experiments:
[1] = molecular target: T1, MAP kinase-activated protein kinase 5 (Homo sapiens) (UniProt Q8IW41); assay: Inhibition of MAPKAPK5 (unknown origin) at 30 uM by microfluidic mobility shift assay relative to control
T1 sequence (whole entry): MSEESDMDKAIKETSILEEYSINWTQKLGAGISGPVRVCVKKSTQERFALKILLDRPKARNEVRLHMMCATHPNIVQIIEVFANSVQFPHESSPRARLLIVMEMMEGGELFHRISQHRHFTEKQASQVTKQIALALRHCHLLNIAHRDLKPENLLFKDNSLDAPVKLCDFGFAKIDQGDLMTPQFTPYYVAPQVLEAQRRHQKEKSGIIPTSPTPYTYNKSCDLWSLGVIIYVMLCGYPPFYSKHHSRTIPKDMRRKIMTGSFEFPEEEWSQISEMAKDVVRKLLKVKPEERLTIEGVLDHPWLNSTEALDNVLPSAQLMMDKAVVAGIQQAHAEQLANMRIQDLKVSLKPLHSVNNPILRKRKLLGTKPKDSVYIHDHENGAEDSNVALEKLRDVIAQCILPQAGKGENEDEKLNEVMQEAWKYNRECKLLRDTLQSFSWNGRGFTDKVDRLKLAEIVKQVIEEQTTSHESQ
How it was run: (§1)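 Single-point screen in a 24-enzyme kinase panel using a microfluidic assay. Each compound was tested at […] with ATP at roughly the Km for each enzyme. The pan-AGC inhibitor H-89 served as an internal control on every plate.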

[2] = molecular target: Mitogen-activated protein kinase 14 (Homo sapiens) (UniProt Q16539); assay: Inhibition of p38alpha (unknown origin) at 30 uM by microfluidic mobility shift assay relative to control; how it was run: as §1
[3] = molecular target: Glycogen synthase kinase-3 beta (Homo sapiens, UniProt P49841); assay: Inhibition of GSK3beta (unknown origin) at 30 uM by microfluidic mobility shift assay relative to control; how it was run: as §1
Glycogen synthase kinase-3 beta, sequence (P49841 whole entry, looked up): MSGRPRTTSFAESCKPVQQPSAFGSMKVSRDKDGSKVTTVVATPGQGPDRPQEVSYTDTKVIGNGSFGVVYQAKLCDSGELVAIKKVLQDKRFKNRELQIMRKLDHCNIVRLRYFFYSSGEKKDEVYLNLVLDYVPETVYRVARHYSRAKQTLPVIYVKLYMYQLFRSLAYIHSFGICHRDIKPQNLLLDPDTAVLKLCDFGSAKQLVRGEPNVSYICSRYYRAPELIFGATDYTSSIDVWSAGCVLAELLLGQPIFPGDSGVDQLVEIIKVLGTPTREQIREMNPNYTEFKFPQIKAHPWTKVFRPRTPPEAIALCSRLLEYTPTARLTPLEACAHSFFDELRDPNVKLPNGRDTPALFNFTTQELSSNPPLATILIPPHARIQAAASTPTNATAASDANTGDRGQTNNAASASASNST

[4] = molecular target: Insulin receptor (Homo sapiens) (UniProt P06213); assay: Inhibition of INSR (unknown origin) at 30 uM by microfluidic mobility shift assay relative to control; how it was run: as §1
Insulin receptor (Homo sapiens), sequence (P06213 28-758 limits assumed): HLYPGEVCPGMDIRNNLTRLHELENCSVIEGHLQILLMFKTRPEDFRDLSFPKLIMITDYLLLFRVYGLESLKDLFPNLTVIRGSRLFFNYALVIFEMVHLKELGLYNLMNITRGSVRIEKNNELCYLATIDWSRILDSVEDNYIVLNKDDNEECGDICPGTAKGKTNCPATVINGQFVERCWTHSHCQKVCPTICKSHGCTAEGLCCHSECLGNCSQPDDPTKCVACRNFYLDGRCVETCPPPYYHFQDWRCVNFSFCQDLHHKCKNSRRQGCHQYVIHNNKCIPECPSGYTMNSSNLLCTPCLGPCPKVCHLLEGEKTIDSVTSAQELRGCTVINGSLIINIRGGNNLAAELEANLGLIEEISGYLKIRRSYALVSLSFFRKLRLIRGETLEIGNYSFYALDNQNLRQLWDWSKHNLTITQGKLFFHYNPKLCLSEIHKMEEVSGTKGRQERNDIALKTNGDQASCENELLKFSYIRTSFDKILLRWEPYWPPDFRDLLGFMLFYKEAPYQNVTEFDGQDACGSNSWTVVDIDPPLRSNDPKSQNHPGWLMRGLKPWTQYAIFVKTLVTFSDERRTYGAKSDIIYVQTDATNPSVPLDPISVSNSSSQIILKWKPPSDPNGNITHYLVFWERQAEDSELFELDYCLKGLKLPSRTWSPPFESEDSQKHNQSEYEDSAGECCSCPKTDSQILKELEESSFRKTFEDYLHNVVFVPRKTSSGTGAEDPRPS
Insulin receptor (Homo sapiens), sequence (P06213 763-1382 limits assumed): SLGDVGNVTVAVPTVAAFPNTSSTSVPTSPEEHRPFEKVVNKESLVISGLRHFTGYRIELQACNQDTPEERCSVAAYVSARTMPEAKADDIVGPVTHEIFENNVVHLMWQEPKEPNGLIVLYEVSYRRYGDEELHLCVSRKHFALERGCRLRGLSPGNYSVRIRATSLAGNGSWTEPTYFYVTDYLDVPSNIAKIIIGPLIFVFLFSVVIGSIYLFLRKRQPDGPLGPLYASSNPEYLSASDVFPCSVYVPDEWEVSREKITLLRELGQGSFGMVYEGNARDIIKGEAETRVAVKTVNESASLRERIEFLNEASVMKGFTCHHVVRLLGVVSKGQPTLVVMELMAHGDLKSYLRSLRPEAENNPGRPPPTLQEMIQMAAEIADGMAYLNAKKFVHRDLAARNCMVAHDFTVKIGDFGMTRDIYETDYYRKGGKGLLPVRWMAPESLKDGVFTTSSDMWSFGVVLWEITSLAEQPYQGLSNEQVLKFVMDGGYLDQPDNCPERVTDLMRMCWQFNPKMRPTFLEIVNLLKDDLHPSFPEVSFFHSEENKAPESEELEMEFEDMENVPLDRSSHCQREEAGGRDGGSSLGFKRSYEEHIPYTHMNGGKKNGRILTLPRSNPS

[5] = molecular target: Ribosomal protein S6 kinase alpha-1 (Homo sapiens, UniProt Q15418); assay: Inhibition of RSK1 (unknown origin) at 30 uM by microfluidic mobility shift assay relative to control; how it was run: as §1
[6] = molecular target: Ribosomal protein S6 kinase alpha-5 (Homo sapiens, UniProt O75582); assay: Inhibition of MSK1 (unknown origin) at 30 uM by microfluidic mobility shift assay relative to control; how it was run: as §1
[7] = molecular target: T2, Aurora kinase A (Homo sapiens) (UniProt O14965); assay: Inhibition of AURA (unknown origin) at 30 uM by microfluidic mobility shift assay relative to control; how it was run: as §1
T2 sequence (whole entry): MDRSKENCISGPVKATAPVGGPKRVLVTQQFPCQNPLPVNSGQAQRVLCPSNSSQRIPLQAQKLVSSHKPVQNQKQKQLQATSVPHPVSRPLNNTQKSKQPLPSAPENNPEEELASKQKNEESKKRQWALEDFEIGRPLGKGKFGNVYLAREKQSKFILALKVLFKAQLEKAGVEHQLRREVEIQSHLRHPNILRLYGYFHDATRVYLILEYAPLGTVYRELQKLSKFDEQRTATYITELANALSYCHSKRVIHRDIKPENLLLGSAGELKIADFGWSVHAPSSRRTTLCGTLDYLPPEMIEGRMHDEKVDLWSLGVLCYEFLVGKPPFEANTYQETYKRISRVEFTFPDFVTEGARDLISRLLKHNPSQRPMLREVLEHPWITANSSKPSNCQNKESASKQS

[8] = molecular target: Tyrosine-protein kinase ABL1 (Homo sapiens, UniProt P00519); assay: Inhibition of ABL (unknown origin) at 30 uM by microfluidic mobility shift assay relative to control; how it was run: as §1
Tyrosine-protein kinase ABL1, sequence (P00519 whole entry): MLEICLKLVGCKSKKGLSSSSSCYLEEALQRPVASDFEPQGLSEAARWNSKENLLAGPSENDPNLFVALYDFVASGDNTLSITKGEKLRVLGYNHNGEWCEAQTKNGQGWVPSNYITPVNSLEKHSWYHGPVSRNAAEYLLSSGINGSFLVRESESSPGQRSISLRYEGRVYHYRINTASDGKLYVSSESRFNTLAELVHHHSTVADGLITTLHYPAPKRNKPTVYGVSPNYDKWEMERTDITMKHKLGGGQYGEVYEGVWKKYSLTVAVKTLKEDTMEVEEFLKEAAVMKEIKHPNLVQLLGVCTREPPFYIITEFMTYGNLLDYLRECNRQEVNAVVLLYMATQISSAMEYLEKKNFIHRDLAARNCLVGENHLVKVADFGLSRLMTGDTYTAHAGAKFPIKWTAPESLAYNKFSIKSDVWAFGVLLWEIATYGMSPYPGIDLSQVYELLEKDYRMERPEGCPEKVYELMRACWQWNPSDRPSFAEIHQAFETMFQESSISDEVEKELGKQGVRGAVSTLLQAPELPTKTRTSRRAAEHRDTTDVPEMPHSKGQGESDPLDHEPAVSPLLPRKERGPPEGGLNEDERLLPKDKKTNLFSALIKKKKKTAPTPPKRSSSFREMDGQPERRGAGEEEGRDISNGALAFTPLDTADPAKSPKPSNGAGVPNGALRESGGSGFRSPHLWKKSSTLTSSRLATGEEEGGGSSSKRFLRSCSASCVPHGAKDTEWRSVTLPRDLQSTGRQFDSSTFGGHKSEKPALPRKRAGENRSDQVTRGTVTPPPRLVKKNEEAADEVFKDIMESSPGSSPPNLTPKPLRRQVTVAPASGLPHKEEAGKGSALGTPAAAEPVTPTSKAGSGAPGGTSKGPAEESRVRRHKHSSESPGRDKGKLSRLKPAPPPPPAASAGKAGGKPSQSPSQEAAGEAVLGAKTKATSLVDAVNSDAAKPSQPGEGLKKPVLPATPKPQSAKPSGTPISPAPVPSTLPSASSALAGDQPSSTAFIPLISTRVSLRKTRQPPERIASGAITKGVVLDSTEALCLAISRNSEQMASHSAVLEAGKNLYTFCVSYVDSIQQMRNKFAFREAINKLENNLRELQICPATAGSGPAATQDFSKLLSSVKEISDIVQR

[9] = molecular target: Mitogen-activated protein kinase 1 (Homo sapiens, UniProt P28482); assay: Inhibition of ERK2 (unknown origin) at 30 uM by microfluidic mobility shift assay relative to control; how it was run: as §1
[10] = molecular target: Mitogen-activated protein kinase 3 (Homo sapiens, UniProt P27361); assay: Inhibition of ERK1 (unknown origin) at 30 uM by microfluidic mobility shift assay relative to control; how it was run: as §1
Mitogen-activated protein kinase 3, sequence (P27361 whole entry): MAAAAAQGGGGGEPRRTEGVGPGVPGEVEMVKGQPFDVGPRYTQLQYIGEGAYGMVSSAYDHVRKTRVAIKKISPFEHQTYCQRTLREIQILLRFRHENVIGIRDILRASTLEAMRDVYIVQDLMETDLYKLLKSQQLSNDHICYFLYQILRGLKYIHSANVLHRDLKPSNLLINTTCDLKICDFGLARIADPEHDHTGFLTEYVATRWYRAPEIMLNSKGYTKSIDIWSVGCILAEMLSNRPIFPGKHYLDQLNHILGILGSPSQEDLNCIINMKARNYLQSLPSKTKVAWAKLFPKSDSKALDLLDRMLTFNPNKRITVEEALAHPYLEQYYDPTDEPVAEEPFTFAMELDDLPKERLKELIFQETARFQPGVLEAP

[11] = molecular target: MAP kinase-activated protein kinase 2 (Homo sapiens) (UniProt P49137); assay: Inhibition of MK2 (unknown origin) at 30 uM by microfluidic mobility shift assay relative to control; how it was run: as §1
MAP kinase-activated protein kinase 2 (Homo sapiens), sequence (P49137 whole entry, looked up): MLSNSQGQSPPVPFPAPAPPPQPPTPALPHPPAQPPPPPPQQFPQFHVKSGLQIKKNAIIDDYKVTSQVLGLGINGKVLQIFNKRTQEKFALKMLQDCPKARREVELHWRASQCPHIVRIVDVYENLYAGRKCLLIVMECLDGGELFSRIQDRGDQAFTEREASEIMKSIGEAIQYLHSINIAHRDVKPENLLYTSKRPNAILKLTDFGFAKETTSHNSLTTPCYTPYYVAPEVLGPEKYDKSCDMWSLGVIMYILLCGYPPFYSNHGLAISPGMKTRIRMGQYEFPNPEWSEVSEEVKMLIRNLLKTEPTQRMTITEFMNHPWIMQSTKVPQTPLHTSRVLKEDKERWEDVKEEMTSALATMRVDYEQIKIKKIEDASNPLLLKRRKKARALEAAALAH

[12] = molecular target: RAC-alpha serine/threonine-protein kinase (Homo sapiens, UniProt P31749); assay: Inhibition of AKT1 (unknown origin) at 30 uM by microfluidic mobility shift assay relative to control; how it was run: as §1
RAC-alpha serine/threonine-protein kinase, sequence (P31749 whole entry): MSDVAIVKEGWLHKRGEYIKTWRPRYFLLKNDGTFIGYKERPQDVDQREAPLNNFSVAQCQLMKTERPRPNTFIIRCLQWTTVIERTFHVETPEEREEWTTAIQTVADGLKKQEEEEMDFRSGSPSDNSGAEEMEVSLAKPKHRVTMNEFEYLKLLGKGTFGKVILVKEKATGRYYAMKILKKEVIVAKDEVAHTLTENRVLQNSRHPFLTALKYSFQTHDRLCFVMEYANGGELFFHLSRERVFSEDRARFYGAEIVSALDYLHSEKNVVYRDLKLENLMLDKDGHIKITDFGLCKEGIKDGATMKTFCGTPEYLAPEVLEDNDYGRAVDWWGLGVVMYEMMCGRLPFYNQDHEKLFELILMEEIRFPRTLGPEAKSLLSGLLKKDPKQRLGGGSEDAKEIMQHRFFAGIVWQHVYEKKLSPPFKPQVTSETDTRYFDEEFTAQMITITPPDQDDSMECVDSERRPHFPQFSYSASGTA

[13] = molecular target: RAC-beta serine/threonine-protein kinase (Homo sapiens, UniProt P31751); assay: Inhibition of AKT2 (unknown origin) at 30 uM by microfluidic mobility shift assay relative to control; how it was run: as §1
[14] = molecular target: Tyrosine-protein kinase Fyn (Homo sapiens, UniProt P06241); assay: Inhibition of FYN (unknown origin) at 30 uM by microfluidic mobility shift assay relative to control; how it was run: as §1
[15] = molecular target: T3, Serine/threonine-protein kinase D2 (Homo sapiens) (UniProt Q9BZL6); assay: Inhibition of PKD2 (unknown origin) at 30 uM by microfluidic mobility shift assay relative to control; how it was run: as §1
T3 sequence (whole entry): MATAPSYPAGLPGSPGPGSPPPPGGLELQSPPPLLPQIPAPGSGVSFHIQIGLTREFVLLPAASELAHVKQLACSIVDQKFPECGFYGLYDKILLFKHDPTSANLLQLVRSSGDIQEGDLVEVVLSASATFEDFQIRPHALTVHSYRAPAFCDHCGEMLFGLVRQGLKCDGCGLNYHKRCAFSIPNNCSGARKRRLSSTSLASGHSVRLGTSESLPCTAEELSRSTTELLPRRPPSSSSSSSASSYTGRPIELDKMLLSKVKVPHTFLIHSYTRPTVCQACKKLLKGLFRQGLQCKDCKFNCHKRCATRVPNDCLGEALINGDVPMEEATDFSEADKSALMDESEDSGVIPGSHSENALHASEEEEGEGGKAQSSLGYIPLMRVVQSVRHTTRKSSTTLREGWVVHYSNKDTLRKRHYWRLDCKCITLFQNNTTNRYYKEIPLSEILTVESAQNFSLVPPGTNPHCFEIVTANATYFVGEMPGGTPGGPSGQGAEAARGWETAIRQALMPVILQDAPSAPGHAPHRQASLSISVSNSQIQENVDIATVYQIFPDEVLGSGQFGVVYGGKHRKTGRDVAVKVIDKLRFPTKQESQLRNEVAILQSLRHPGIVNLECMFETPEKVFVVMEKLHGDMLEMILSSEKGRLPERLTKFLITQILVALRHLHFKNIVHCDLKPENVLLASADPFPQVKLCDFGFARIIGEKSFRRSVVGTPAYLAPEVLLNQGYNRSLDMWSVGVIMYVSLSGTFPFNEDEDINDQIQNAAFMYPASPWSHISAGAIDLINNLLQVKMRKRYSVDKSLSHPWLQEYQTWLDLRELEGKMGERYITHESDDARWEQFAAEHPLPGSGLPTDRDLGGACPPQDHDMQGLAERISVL

[16] = molecular target: Tyrosine-protein kinase Lck (Homo sapiens, UniProt P06239); assay: Inhibition of LCK (unknown origin) at 30 uM by microfluidic mobility shift assay relative to control; how it was run: as §1
Tyrosine-protein kinase Lck, sequence (P06239 2-509 limits assumed): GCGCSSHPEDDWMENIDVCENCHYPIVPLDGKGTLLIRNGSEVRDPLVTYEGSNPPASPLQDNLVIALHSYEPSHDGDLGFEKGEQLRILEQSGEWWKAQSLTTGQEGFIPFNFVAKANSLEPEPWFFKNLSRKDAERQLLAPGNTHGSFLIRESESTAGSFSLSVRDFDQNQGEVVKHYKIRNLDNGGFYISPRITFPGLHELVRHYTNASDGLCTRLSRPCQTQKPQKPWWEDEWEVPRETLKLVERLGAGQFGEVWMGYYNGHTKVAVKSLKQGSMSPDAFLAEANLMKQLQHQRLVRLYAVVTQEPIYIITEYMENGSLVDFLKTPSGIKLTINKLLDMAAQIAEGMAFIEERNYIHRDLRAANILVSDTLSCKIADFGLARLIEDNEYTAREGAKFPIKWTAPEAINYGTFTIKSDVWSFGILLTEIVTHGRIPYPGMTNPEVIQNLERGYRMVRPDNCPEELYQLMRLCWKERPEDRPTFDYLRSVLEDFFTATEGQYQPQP

Row | SMILES | inhibition [1] [%] | inhibition [2] [%] | inhibition [3] [%] | inhibition [4] [%] | inhibition [5] [%] | inhibition [6] [%] | inhibition [7] [%] | inhibition [8] [%] | inhibition [9] [%] | inhibition [10] [%] | inhibition [11] [%] | inhibition [12] [%] | inhibition [13] [%] | inhibition [14] [%] | inhibition [15] [%] | inhibition [16] [%]
1 | O=S(=O)(c1cccc2cnccc12)N1CCC2(CCC(O)CN2)CC1 (racemic) | 49 | 2 | 80 | 0 | 95 | 89 | 87 | 17 | 8 | 17 | 19 | 21 | 14 | 17 | 64 | 19
2 | OC1CCC2(CCN(c3ncnc4[nH]cnc34)CC2)NC1 (racemic) | 30 | 3 | 31 | 4 | 67 | 89 | 80 | 25 | 42 | 46 | 11 | 93 | 59 | 18 | 48 | 21
3 | OC1CCNC2(CCN(c3ncnc4[nH]cnc34)CC2)C1 (racemic) | 32 | 4 | 19 | 0 | 40 | 93 | 63 | 23 | 32 | 28 | 8 | 94 | 59 | 28 | 23 | 14
